Measured values as given in ChEMBL document CHEMBL3600302, “A Ligand-Based Drug Design. Discovery of 4-Trifluoromethyl-7,8-pyranocoumarin as a Selective Inhibitor of Human Cytochrome P450 1A2” (J Med Chem, 2015).

How the values were obtained:
Homo sapiens [1] = organism: Homo sapiens; assay: Selectivity ratio of Ki for human microsomal CYP1A1 to Ki for human microsomal CYP1A2
In short: (§1)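 Microsomal P450 (final 5 nM) in 0.1 M potassium phosphate pH 7.6 with MgCl2 at 37 °C. Substrate final 5 µM: ethoxyresorufin for 1A1/1B1, methoxyresorufin for 1A2. […] Ki was taken as the x-intercept of Dixon plots (1/v0 vs [I]). Mean ± SD of three independent experiments. Selectivity ratios are ratios of these Ki.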

Cytochrome P450 1A2 [2] = molecular target: T1, Cytochrome P450 1A2 (Homo sapiens, UniProt P05177); assay: Inhibition of human microsomal CYP1A2-dependent methoxyresorufin-O-demethylase activity at 10 nM measured over 6 mins by spectrofluorimetric analysis in absence of NADPH regenerating solution; details: 0.1 h, 0.01 µM
T1 sequence (P05177 whole entry): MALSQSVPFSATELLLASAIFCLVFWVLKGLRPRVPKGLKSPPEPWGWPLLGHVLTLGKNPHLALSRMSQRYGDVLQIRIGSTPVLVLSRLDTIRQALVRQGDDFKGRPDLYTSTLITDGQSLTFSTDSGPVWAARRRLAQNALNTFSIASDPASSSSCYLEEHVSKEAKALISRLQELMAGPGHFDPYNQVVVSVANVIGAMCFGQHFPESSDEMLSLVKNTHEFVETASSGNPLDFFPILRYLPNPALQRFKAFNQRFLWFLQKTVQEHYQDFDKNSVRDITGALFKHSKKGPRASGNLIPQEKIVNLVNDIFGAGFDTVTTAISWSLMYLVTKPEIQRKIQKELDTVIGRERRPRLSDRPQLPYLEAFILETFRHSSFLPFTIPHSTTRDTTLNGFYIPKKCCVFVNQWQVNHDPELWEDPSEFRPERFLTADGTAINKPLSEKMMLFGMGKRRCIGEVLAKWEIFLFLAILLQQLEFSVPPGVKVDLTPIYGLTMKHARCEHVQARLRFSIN

Cytochrome P450 1A1 [3] = molecular target: T2, Cytochrome P450 1A1 (Homo sapiens, UniProt P04798); assay: Inhibition of human microsomal CYP1A1-dependent ethoxyresorufin-O-deethylase activity at 10 nM preincubated for 5 mins followed by NADPH regenerating solution and substrate addition measured over 6 mins by spectrofluorimetric analysis; details: 0.1 h, 0.01 µM
T2 sequence (P04798 whole entry): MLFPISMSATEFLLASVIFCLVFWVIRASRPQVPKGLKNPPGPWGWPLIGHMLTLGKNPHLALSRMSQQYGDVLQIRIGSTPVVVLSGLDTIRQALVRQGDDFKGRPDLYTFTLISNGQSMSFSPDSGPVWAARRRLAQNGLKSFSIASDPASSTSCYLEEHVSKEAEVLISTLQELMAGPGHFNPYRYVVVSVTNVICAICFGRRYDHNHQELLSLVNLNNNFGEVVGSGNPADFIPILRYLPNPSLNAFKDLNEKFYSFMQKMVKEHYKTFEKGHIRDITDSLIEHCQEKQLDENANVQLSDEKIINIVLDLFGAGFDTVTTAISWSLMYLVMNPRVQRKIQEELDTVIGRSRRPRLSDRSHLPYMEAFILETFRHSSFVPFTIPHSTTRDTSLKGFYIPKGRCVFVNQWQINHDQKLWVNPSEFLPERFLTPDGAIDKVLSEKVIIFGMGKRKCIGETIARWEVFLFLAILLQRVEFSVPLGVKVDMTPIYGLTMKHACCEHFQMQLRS
In short: (§2)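 Microsomal P450 in 0.1 M potassium phosphate pH 7.6 with MgCl2 and 10 nM inhibitor in DMSO, 2 mL final. Preincubated 5 min at 37 °C either with NADPH-regenerating solution, or without it, with NADPH then added at start. Reaction started with ethoxyresorufin (final 5 µM). Resorufin formation followed 6 min at 37 °C.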

CYP1A2 [4] = molecular target: T3, CYP1A2 (Homo sapiens, UniProt P05177); assay: Inhibition of human microsomal CYP1A2-dependent methoxyresorufin-O-demethylase activity at 10 nM preincubated for 5 mins followed by NADPH regenerating solution and substrate addition measured over 6 mins by spectrofluorimetric analysis relative to control; details: human microsomal CYP1A2, probe methoxyresorufin (O-demethylation)
T3 sequence (P05177 whole entry): T1 sequence (P05177 whole entry)

Cytochrome P450 1A1 [5] = molecular target: T2, Cytochrome P450 1A1; assay: Inhibition of human microsomal CYP1A1-dependent ethoxyresorufin-O-deethylase activity by spectrofluorimetric analysis in presence of NADPH regenerating solution; in short: as §1
Cytochrome P450 1A2 [6] = molecular target: T1, Cytochrome P450 1A2; assay: Inhibition of human microsomal CYP1A2-dependent methoxyresorufin-O-demethylase activity measured over 6 mins by spectrofluorimetric analysis; details: 0.1 h; in short: as §1
Cytochrome P450 1B1 [7] = molecular target: T4, Cytochrome P450 1B1 (Homo sapiens, UniProt Q16678); assay: Inhibition of human microsomal CYP1B1-dependent ethoxyresorufin-O-deethylase activity at 10 nM measured over 6 mins by spectrofluorimetric analysis in absence of NADPH regenerating solution; details: 0.1 h, 0.01 µM; in short: as §2
T4 sequence (Q16678 whole entry): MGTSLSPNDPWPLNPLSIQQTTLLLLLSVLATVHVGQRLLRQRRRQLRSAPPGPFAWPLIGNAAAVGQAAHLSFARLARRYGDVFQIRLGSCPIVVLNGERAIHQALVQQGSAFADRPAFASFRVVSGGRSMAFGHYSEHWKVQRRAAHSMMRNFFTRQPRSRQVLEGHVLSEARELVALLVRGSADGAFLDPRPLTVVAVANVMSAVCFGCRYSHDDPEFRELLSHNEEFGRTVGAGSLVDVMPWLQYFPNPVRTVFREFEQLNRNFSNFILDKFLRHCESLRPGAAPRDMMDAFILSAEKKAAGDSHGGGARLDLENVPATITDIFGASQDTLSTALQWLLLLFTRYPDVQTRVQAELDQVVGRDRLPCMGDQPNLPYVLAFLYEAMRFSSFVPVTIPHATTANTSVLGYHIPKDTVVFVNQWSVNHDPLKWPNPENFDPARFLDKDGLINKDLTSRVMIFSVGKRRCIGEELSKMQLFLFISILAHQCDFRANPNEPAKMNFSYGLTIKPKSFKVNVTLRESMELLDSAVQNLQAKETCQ

CYP1A2 [8] = molecular target: T3, CYP1A2; assay: Time-dependent inhibition of human microsomal CYP1A2-dependent methoxyresorufin-O-demethylase activity by spectrofluorimetric analysis in presence of NADPH regenerating solution; details: human microsomal CYP1A2, probe methoxyresorufin (O-demethylation)
In short: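 1A2 MROD run with NADPH at 0.0125, 0.025, 0.05 and 0.1 µM inhibitor, product monitored continuously over 6 min. Activity at different times came from first derivatives of product curves, expressed as % of control remaining. KI and limiting kinact were derived from the resulting linear plot.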

Homo sapiens [9] = organism: Homo sapiens; assay: Selectivity ratio of Ki for human microsomal CYP1B1 to Ki for human microsomal CYP1A2; in short: as §1
Cytochrome P450 1B1 [10] = molecular target: T4, Cytochrome P450 1B1; assay: Inhibition of human microsomal CYP1B1-dependent ethoxyresorufin-O-deethylase activity by spectrofluorimetric analysis in presence of NADPH regenerating solution
In short: (§3)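 Microsomal P450 (final 5 nM) in 0.1 M potassium phosphate pH 7.6 with MgCl2 at 37 °C. Substrate final 5 µM: ethoxyresorufin for 1A1/1B1, methoxyresorufin for 1A2. Ki was taken as the x-intercept of Dixon plots (1/v0 vs [I]). Mean ± SD of three independent experiments. Selectivity ratios are ratios of these Ki.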

Cytochrome P450 1A2 [11] = molecular target: T1, Cytochrome P450 1A2; assay: Inhibition of human microsomal CYP1A2-dependent methoxyresorufin-O-demethylase activity by spectrofluorimetric analysis in presence of NADPH regenerating solution; in short: as §3

Ratio Ki (Homo sapiens [1]): 14 | inhibition (INH) (Cytochrome P450 1A2 [2]): Active | inhibition (INH) (Cytochrome P450 1A1 [3]): Not Active | inhibition at 0.1 h, 0.01 µM (CYP1A2 [4]): > 90% | Ki (Cytochrome P450 1A1 [5]): 430 nM | inhibition (INH) (Cytochrome P450 1A2 [6]): Dose-dependent effect | inhibition (INH) (Cytochrome P450 1B1 [7]): Not Active | kinact (CYP1A2 [8]): 0.007 s⁻¹ | Ratio Ki (Homo sapiens [9]): 6 | Ki (Cytochrome P450 1B1 [10]): 180 nM | Ki (Cytochrome P450 1A2 [11]): 30 nM
Compound: Cc1cc2c(ccc3c(=O)cc(-c4ccccc4)oc32)o1
